Laboratory results: ChEMBL document CHEMBL4028856, “Discovery of Small Molecules Targeting the Synergy of Cardiac Transcription Factors GATA4 and NKX2-5” (J Med Chem, 2017)
The source made the active and inactive calls. No cut-off for these calls is given here.

Test system: not listed separately
Experiment: Induction of apoptosis in endothelin-1 induced neonatal rat ventricular cardiomyocytes at 50 uM measured after 24 hrs by TUNEL assay
Format: cell-based
Details: cardiac muscle cell
Procedure, shortened: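 Neonatal rat cardiomyocytes on 8-well chamber slides treated 24 h at 50 μM; apoptotic cells detected by TUNEL with peroxidase in situ kit.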

With `Cc1onc(-c2ccccc2)c1C(=O)N(C1=NC(C)CS1)c1ccc(Cl)cc1` (configuration not stated) the Activity was “Non-Toxic”.

Biological target: T1, GATA4/NKX2-5 (Rattus norvegicus) (UniProt P46152+O35767)
Experiment: Activation of GATA4/NKX2-5 interaction in neonatal rat ventricular cardiomyocytes assessed as increase in basal mRNA level of ANP at 20 uM after 24 hrs by real-time PCR analysis relative to control
Details: not given
Procedure, shortened: (§1)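 Neonatal rat ventricular myocytes (2–4-day-old Sprague-Dawley or Wistar), preplated, seeded on 6-well plates, moved to complete serum-free medium next day and cultured 24 h. Compounds (10–100 μM) added 1 h before 100 nM endothelin-1 or none; ANP and BNP mRNA quantified by RT-PCR at 24 h, normalized to 18S RNA, relative to vehicle; mean ± SD, n = 3–6.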

Work on `Cc1onc(-c2ccccc2)c1C(=O)N(C1=NC(C)CS1)c1ccc(Cl)cc1` (configuration not stated) yielded a fold change (FC) of 4.6.

Test system: not listed separately
Experiment: Induction of aggregation of compound at 30 uM by nephalometric method
Details: not given

For `Cc1onc(-c2ccccc2)c1C(=O)N(C1=NC(C)CS1)c1ccc(Cl)cc1` (configuration not stated), the Activity was “Active”.

Biological target: T2, GATA4/NKX2-5 (Mus musculus) (UniProt Q08369+P42582)
Experiment: Activation of mouse GATA4/NKX2-5 transcriptional synergy expressed in African green monkey COS-1 cells at 10 uM measured after 30 hrs by dual luciferase reporter gene assay
Format: cell-based
Details: not given
Procedure, shortened: (§2)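 COS-1 cells co-transfected (Fugene 6, DNA:reagent 1:3) with p3xNKE-luc, Renilla pRL-TKd238 control, and pMT2-GATA4, pMT2-NKX2-5, both, or empty pMT2; DNA balanced with pMT2. Compounds added 6 h post-transfection in 0.1% DMSO, medium renewed at 24 h, lysis at 30 h. Dual-luciferase read-out, firefly/Renilla normalized to vehicle; duplicate wells.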

With `Cc1onc(-c2ccccc2)c1C(=O)N(C1=NC(C)CS1)c1ccc(Cl)cc1` (configuration not stated) the Activity was “Active”.

Test system: not listed separately
Experiment: Induction of necrosis in neonatal rat ventricular cardiomyocytes assessed as release of adenylate kinase at 50 uM measured after 24 hrs by bioluminescence assay
Format: cell-based
Details: cardiac muscle cell
Procedure, shortened: (§3)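 Neonatal rat cardiomyocytes treated 24 h at 50 μM; adenylate kinase released into medium measured by ToxiLight bioluminescence on a luminometer; relative to vehicle, mean ± SD, n = 3.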

For `Cc1onc(-c2ccccc2)c1C(=O)N(C1=NC(C)CS1)c1ccc(Cl)cc1` (configuration not stated), the Activity was “Non-Toxic”.

Biological target: GATA4/NKX2-5 (Mus musculus, UniProt P42582+Q08369)
Sequence (Q08369 whole entry): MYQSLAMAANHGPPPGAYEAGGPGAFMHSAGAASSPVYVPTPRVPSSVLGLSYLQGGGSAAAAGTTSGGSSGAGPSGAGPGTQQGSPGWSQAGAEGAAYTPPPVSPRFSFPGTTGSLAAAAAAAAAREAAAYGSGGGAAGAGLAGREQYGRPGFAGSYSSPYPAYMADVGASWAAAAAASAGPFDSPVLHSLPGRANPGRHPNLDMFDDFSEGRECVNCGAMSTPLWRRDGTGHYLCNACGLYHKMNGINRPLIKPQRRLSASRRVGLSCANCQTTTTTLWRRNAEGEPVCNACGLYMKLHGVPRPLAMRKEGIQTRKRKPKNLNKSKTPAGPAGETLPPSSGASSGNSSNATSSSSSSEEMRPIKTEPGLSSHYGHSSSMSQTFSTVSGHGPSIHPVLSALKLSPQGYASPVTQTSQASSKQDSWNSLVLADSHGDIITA
Sequence (P42582 whole entry): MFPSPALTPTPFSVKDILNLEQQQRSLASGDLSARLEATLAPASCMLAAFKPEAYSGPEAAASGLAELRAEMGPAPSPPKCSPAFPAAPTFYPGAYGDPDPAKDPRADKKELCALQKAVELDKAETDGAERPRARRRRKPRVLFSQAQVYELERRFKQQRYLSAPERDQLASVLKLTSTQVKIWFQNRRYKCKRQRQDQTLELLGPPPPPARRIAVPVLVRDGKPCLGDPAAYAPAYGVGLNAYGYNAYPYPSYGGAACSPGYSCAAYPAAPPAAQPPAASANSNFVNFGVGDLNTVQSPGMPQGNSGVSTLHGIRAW
Experiment: Inhibition of mouse GATA4/NKX2-5 transcriptional synergy expressed in African green monkey COS-1 cells measured after 30 hrs by dual luciferase reporter gene assay
Format: cell-based
Details: not given
Procedure, shortened: as §2

`COc1ccc(/C=N/n2c(S)nnc2C2CCCCC2)cc1OCc1ccccc1` and `CCOc1ccc(/C=N/n2c(S)nnc2C2CCCCC2)cc1` are within 1.5-fold of each other in IC50: 10 µM for the first, 7 µM for the second.

Compared with `Cc1onc(-c2ccccc2)c1C(=O)Nc1ccc(C(C)C)cc1`, `CCC(C)c1ccc(NC(=O)c2c(-c3ccccc3)noc2C)cc1` (configuration not stated) is 2-fold higher in IC50: 16 µM for the first, 32 µM for the second.

Compared with `Cc1nc(-c2ccc(NC(=O)c3c(-c4ccccc4)noc3C)cc2)cs1`, `Cc1onc(-c2ccccc2)c1C(=O)Nc1ccc(C(C)(C)C)cc1` is lower in IC50: over 50 µM for the first, 18 µM for the second. The second is the more potent here.

Compared with `CC(C)CNC(=O)c1ccc(NC(=O)c2cccs2)cc1`, `CC(C)COC(=O)c1ccc(NC(=O)c2cccs2)cc1` is lower in IC50: over 50 µM for the first, 9 µM for the second. The second is the more potent here.

Compared with `Cc1onc(-c2ccccc2)c1C(=O)Nc1ccc(N2CCCCC2)cc1`, `Cc1onc(-c2ccccc2)c1C(=O)Nc1ccc(-c2nnc3n2CCCCC3)cc1` is lower in IC50: over 50 µM for the first, 20 µM for the second.

`CCCC(=O)Nc1ccc(C(=O)NCC(C)C)cc1` and `CCC(CC)C(=O)Nc1ccc(C(=O)NCC(C)C)cc1` cannot be ordered by IC50: over 50 µM for the first, over 50 µM for the second.

`CC(C)CNC(=O)c1ccc(NC(=O)c2ccccc2)cc1` and `COc1cccc(C(=O)Nc2ccc(C(=O)NCC(C)C)cc2)c1` cannot be ordered by IC50: over 50 µM for the first, over 50 µM for the second.

First: CC(C)COC(=O)c1ccc(NC(=O)CCC(=O)O)cc1
Second: CC(C)COC(=O)c1ccc(NC(=O)COc2ccccc2Cl)cc1
The IC50 of the first is lower: 37 µM for the first, over 50 µM for the second.

Compared with `CC(C)CNC(=O)c1ccc(NC(=O)C2CC2)cc1`, `Cc1ccc(C(=O)Nc2ccc(C(=O)OCC(C)C)cc2)cc1C` is higher in IC50: 23 µM for the first, over 50 µM for the second. The first is the more potent here.

Going from `COc1cccc(/C=N/n2c(SC)nnc2-c2ccccc2)c1OC` to `COc1ccc(/C=N/n2c(S)nnc2-c2ccccc2)cc1C`, the IC50 falls from over 50 µM to 11 µM.

Going from `Cc1onc(-c2ccccc2)c1C(=O)Nc1ccc(S(=O)(=O)N2CCOCC2)cc1` to `Cc1onc(-c2ccccc2)c1C(=O)Nc1ccc(S(=O)(=O)Nc2ncccn2)cc1`, the IC50 falls from over 50 µM to 28 µM.

`Cc1onc(-c2ccccc2)c1C(=O)Nc1cccc(S(=O)(=O)NC2=NC=CC2)c1` and `Cc1onc(-c2ccccc2)c1C(=O)Nc1cccc(S(=O)(=O)NCc2ccco2)c1` are within 1.5-fold of each other in IC50: 28 µM for the first, 20 µM for the second.

`Cc1onc(-c2ccccc2)c1C(=O)Nc1ccc(C#N)c(Cl)c1` and `Cc1onc(-c2ccccc2)c1C(=O)Nc1ccc2c(c1)CCC2` are within 1.5-fold of each other in IC50: 16 µM for the first, 17 µM for the second.

First: Sc1nnc(-c2ccccc2)n1/N=C/c1ccc(OC2CCCC2)cc1
Second: CC(C)c1ccc(/C=N/n2c(S)nnc2-c2cccnc2)cc1
The IC50 of the first is lower: 37 µM for the first, over 50 µM for the second. The first is the more potent here.

`CCN(CC)c1ccc(/C=N/n2c(S)nnc2-c2ccccc2)c(OC)c1` and `Cc1onc(-c2ccccc2)c1C(=O)Nc1ccc(-n2cnnn2)cc1` cannot be ordered by IC50: over 50 µM for the first, over 50 µM for the second.

Compared with `Cc1onc(-c2ccccc2)c1C(=O)Nc1ccc(C(=O)OC(C)C)cc1`, `Cc1onc(-c2ccccc2)c1C(=O)Nc1ccc(OC(F)(F)F)cc1` is 1.8-fold lower in IC50: 20 µM for the first, 11 µM for the second. The second is the more potent here.

Compared with `Cc1onc(-c2ccccc2)c1C(=O)Nc1cccc(C(=O)NC2CC2)c1`, `Cc1onc(-c2ccccc2)c1C(=O)Nc1ccc(Oc2ccccc2)cc1` is higher in IC50: 20 µM for the first, over 50 µM for the second.

First: CCOc1ccc(/C=C2\SC(=O)N(CC)C2=O)cc1
Second: CCN1C(=O)S/C(=C\c2ccc(N3CCCC3)c(F)c2)C1=O
The IC50 of the first is 1.6-fold lower: 5 µM for the first, 8 µM for the second. The first is the more potent here.

In the case of `CCNc1ccc(NC(=O)c2c(-c3ccccc3)noc2CO)cc1`, the IC50 is reported as over 50 µM.

Biological target: T1, GATA4/NKX2-5 (Rattus norvegicus)
Experiment: Activation of GATA4/NKX2-5 interaction in neonatal rat ventricular cardiomyocytes assessed as increase in endothelin-1 induced mRNA level of BNP at 20 uM preincubated for 1 hr followed by endothelin-1 addition measured after 23 hrs by real-time PCR analysis relative to control
Details: not given
Procedure, shortened: as §1

`Cc1onc(-c2ccccc2)c1C(=O)N(C1=NC(C)CS1)c1ccc(Cl)cc1` (configuration not stated) showed a fold change (FC) of 2.1.

Biological target: T1, GATA4/NKX2-5 (Rattus norvegicus)
Experiment: Activation of GATA4/NKX2-5 interaction in neonatal rat ventricular cardiomyocytes assessed as increase in basal mRNA level of BNP at 20 uM after 24 hrs by real-time PCR analysis relative to control
Details: not given
Procedure, shortened: as §1

Compound `Cc1onc(-c2ccccc2)c1C(=O)N(C1=NC(C)CS1)c1ccc(Cl)cc1` (configuration not stated) has a fold change (FC) of 6.4.

Test system: not listed separately
Experiment: Induction of necrosis in endothelin-1 induced neonatal rat ventricular cardiomyocytes assessed as release of adenylate kinase at 50 uM measured after 24 hrs by bioluminescence assay
Format: cell-based
Details: cardiac muscle cell
Procedure, shortened: as §3

For `Cc1onc(-c2ccccc2)c1C(=O)N(C1=NC(C)CS1)c1ccc(Cl)cc1` (configuration not stated), the Activity was “Non-Toxic”.

Test system: not listed separately
Experiment: Induction of aggregation of compounds at 100 uM by nephalometric method
Details: not given

With `Cc1onc(-c2ccccc2)c1C(=O)N(C1=NC(C)CS1)c1ccc(Cl)cc1` (configuration not stated) the Activity was “Active”.

Biological target: T2, GATA4/NKX2-5 (Mus musculus)
Experiment: Activation of mouse GATA4/NKX2-5 transcriptional synergy expressed in African green monkey COS-1 cells measured after 30 hrs by dual luciferase reporter gene assay
Format: cell-based
Details: not given
Procedure, shortened: as §2

Work on `Cc1onc(-c2ccccc2)c1C(=O)N(C1=NC(C)CS1)c1ccc(Cl)cc1` (configuration not stated) yielded a Ka of 7 µM.

Biological target: T2, GATA4/NKX2-5 (Mus musculus)
Experiment: Inhibition of mouse GATA4/NKX2-5 transcriptional synergy expressed in African green monkey COS-1 cells at 20 uM measured after 30 hrs by dual luciferase reporter gene assay
Format: cell-based
Details: 5 uM, in the assay text read “5 uM” for “20 uM”
Procedure, shortened: as §2

In the case of `CCOc1ccc(/C=C2\SC(=O)N(CC)C2=O)cc1`, the inhibition is reported as “Active”.

Biological target: T1, GATA4/NKX2-5 (Rattus norvegicus)
Experiment: Inhibition of GATA4/NKX2-5 interaction in neonatal rat ventricular cardiomyocytes assessed as decrease in endothelin-1 induced mRNA level of BNP at 20 uM preincubated for 1 hr followed by endothelin-1 addition measured after 23 hrs by real-time PCR analysis
Details: not given
Procedure, shortened: as §1

For `Cc1onc(-c2ccccc2)c1C(=O)Nc1ccc(OC(F)(F)F)cc1`, the inhibition was “Active”.

Biological target: T1, GATA4/NKX2-5 (Rattus norvegicus)
Experiment: Inhibition of GATA4/NKX2-5 interaction in neonatal rat ventricular cardiomyocytes assessed as decrease in endothelin-1 induced mRNA level of ANP at 20 uM preincubated for 1 hr followed by endothelin-1 addition measured after 23 hrs by real-time PCR analysis
Details: not given
Procedure, shortened: as §1

In the case of `Cc1onc(-c2ccccc2)c1C(=O)Nc1ccc(C#N)c(Cl)c1`, the inhibition is reported as “Active”.
For `Cc1onc(-c2ccccc2)c1C(=O)Nc1ccc(OC(F)(F)F)cc1`, the inhibition was “Active”.
For `CC(C)COC(=O)c1ccc(NC(=O)c2cccs2)cc1`, the inhibition was “Active”.
